Laboratory results as given in PMC3830715 (Biochemistry, 2013).
Values belong to the molecule of their own block, whether it stands above or below them.

Experiments:
WT PDK1 PH domain [1] = target: T1, WT PDK1 PH domain (Homo sapiens, UniProt O15530); assay type: binding
T1 sequence (O15530 459-550 limits assumed): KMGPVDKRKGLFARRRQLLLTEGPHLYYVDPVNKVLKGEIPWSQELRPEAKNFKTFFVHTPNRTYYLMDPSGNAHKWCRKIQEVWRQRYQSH

WT PDK1 PH domain [2] = target: T1, WT PDK1 PH domain; assay type: binding; settings: read-out: KD(IP6); free WT PH domain in solution, 25 °C, physiological buffer
Method in brief: (§1)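 Free PH domain, purified from Sf9 cells, was titrated with IP₆ in solution at 25 °C. The buffer was HEPES pH 7.4 with 140 mM KCl, 15 mM NaCl, 0.5 mM MgCl₂ and 10 mM DTT. Intrinsic Trp fluorescence was read at ex 284 nm / em 335 nm, slits 1/8 nm. K_DI came from a nonlinear least squares fit assuming homogeneous binding sites.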

T513E PDK1 PH domain [3] = target: T2, T513E PDK1 PH domain (Homo sapiens, UniProt O15530, T513E); assay type: binding; settings: read-out: KD(IP6); free T513E PH domain in solution, 25 °C, physiological buffer
T2 sequence (O15530 459-550 T513E limits assumed): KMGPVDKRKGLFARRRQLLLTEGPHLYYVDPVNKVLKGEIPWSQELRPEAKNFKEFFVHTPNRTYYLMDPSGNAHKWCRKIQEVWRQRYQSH
Method in brief: as §1

[4] = test system: WT and T513E PDK1 PH domains; assay type: binding, human; settings: PC/PS/PIP3 74/24/2 supported bilayer (dioleoyl PIP3), SE n = 3
WT PDK1 PH domain [5] = target: T1, WT PDK1 PH domain; assay type: binding; remark: listed apart in the source
Method in brief: (§2)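 PH domain (1 μM, from Sf9 cells) was rapidly mixed by stopped flow with plasma membrane-like SUVs (600 μM total lipid, 6 μM accessible PIP₃). Final concentrations were 0.5 μM protein and 3 μM PIP₃, at 25 °C in HEPES pH 7.4 buffer with 10 mM DTT. Trp-to-dansyl-PE FRET was monitored, and a single-exponential fit gave k_on(app). k_off was estimated from the measured K_D and k_on.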

T513E PDK1 PH domain [6] = target: T2, T513E PDK1 PH domain; assay type: binding
Method in brief: as §2

[7] = target: the molecule itself; assay: single molecule TIRFM brightness analysis

higher affinity for IP4 than for IP6 (WT PDK1 PH domain [1]; WT PH domain): 80 fold
Molecule: O=P(O)(O)OC1[C@H](O)[C@H](OP(=O)(O)O)C(OP(=O)(O)O)[C@H](OP(=O)(O)O)[C@H]1O (some centres unmarked) [IP4, inositol 1,3,4,5-tetrakis(phosphate)]

Kd (WT PDK1 PH domain [2]): 9 ± 3 µM
membrane-bound protein displaced (WT PDK1 PH domain [1]; 1 mM IP6, WT PH domain on PIP3 target membranes): less than 5%
Kd (T513E PDK1 PH domain [3]): 30 ± 11 µM
Molecule: O=P(O)(O)OC1C(OP(=O)(O)O)C(OP(=O)(O)O)C(OP(=O)(O)O)C(OP(=O)(O)O)C1OP(=O)(O)O (centres unmarked) [IP6, Inositol 1,2,3,4,5,6-hexakisphosphate]

kon (app) (WT PDK1 PH domain [5]; WT PH domain 0.5 μM, 3 μM accessible PIP3, 25 °C): 1.6 ± 0.1 µM⁻¹ s⁻¹
koff (calc) (WT PDK1 PH domain [5]; WT PH domain, estimated from measured KD and kon): 0.3 ± 0.2 ms ^−1
kon (app) (T513E PDK1 PH domain [6]; T513E PH domain 0.5 μM, 3 μM accessible PIP3, 25 °C): 2.5 ± 0.1 µM⁻¹ s⁻¹
koff (calc) (T513E PDK1 PH domain [6]; T513E PH domain, estimated from measured KD and kon): 18 ± 5 ms ^−1
greater PIP3 membrane affinity of dimeric WT relative to monomeric T513E (WT PDK1 PH domain [1]; plasma membrane-like bilayers): 35 fold
Molecule: CCCCCCCCCCCCCCCC(=O)OC[C@H](COP(=O)(O)OC1[C@H](O)[C@H](OP(=O)(O)O)C(OP(=O)(O)O)[C@H](OP(=O)(O)O)[C@H]1O)OC(=O)CCCCCCCCCCCCCCC (some centres unmarked) [PIP3, 1,2-dipalmitoylphosphatidylinositol 3,4,5-trisphosphate]
higher concentration of T513E PH domain needed relative to WT for same density of membrane-associated single particles (lower affinity for target PIP3 bilayer) [4]: 9.7 ± 1.9 fold

B1: human WT PDK1 PH domain, AF555-labeled (domain or fragment, UniProt O15530 409-556, looked up)
chain: GSNIEQYIHDLDSNSFELDLQFSEDEKRLLLEKQAGGNPWHQFVENNLILKMGPVDKRKGLFARRRQLLLTEGPHLYYVDPVNKVLKGEIPWSQELRPEAKNFKTFFVHTPNRTYYLMDPSGNAHKWCRKIQEVWRQRYQSHPDAAVQ
modifications: Alexa Fluor 555 on the N-terminal Sfp labeling tag (enzymatic labeling, up to ~50% labeling efficiency)
stoichiometry N [7]: 2
